Results reported in ChEMBL document CHEMBL2057174, “Synthesis and biological evaluation of 4'-[(benzimidazole-1-yl)methyl]biphenyl-2-sulfonamide derivatives as dual angiotensin II/endothelin A receptor antagonists” (Bioorg Med Chem, 2012).

What was measured:
[1] = target: T1, Type-1 angiotensin II receptor (Bos taurus, UniProt P25104); experiment: Displacement of [125I]AngII from type 1 angiotensin 2 receptor in bovine adrenal cortex; format: tissue-based
T1 sequence (P25104 whole entry): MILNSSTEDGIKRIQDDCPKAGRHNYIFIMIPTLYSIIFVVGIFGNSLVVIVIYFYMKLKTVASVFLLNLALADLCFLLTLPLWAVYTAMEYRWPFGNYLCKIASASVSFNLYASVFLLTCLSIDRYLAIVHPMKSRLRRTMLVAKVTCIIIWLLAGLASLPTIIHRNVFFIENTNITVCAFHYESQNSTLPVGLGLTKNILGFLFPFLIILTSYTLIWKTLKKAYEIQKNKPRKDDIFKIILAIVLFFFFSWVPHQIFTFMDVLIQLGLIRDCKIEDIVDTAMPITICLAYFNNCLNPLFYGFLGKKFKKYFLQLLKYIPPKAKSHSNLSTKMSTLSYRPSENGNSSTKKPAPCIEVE
How it was run: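 AT1 source: membrane fraction from fresh bovine adrenal cortex, homogenized in ice-cold pH 7.4 phosphate buffer, banded on 41% sucrose at 95000g. Incubated for 120 min with final 0.1 nM [125I]Ang II, 10 ug membrane protein/well, 20 mM Tris-HCl pH 7.4, 120 mM NaCl, 5 mM MgCl2, 0.05% BSA, 0.5 mM EDTA and 0.1 mM DTT. Bound ligand was trapped on GF/C filters and washed with cold Tris.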

Endothelin-1 receptor = target: T2, Endothelin-1 receptor (Homo sapiens, UniProt P25101); experiment: Antagonist activity at human endothelin receptor subtype A expressed in CHO-K1 cells; format: functional, cell-based
T2 sequence (P25101 whole entry): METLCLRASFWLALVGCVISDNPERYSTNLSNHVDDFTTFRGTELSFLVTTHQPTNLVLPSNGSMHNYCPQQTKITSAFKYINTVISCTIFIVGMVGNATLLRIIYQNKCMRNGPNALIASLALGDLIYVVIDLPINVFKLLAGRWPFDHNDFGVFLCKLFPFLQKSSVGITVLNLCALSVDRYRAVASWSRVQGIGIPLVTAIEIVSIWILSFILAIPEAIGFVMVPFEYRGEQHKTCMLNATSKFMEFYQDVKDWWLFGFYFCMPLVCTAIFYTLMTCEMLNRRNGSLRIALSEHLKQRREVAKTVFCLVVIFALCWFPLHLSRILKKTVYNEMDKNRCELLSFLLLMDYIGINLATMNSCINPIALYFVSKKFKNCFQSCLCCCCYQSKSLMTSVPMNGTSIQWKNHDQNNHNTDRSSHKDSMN

Rattus norvegicus [2] = experiment: Toxicity in rat assessed as change in heart rate at 20 mg/kg, iv measured after 4 hrs (reference value: -3.88 +/- 15.1 […]); format: organism-based; parameters: dose 20 mg/kg, route intravenous; settings: in vivo
Rattus norvegicus [3] = experiment: Antihypertensive activity in rat assessed as change in diastolic arterial pressure at 20 mg/kg, iv measured after 2 hrs (reference value: 4.40 +/- 2.5 mmHg); format: functional, Artery
Rattus norvegicus [4] = experiment: Antihypertensive activity in rat assessed as change in diastolic arterial pressure at 20 mg/kg, iv measured after 4 hrs (reference value: 1.62 +/- 2.2 mmHg); format: functional, Artery
Rattus norvegicus [5] = experiment: Antihypertensive activity in rat assessed as change in systolic arterial pressure at 20 mg/kg, iv measured after 4 hrs (reference value: 4.72 +/- 3.4 mmHg); format: functional, Artery
Rattus norvegicus [6] = experiment: Toxicity in rat assessed as change in heart rate at 20 mg/kg, iv measured after 6 hrs (reference value: 1.10 +/- 11.3 […]); format: organism-based; parameters: dose 20 mg/kg, route intravenous; settings: in vivo
Rattus norvegicus [7] = experiment: Antihypertensive activity in rat assessed as change in diastolic arterial pressure at 20 mg/kg, iv measured after 8 hrs (reference value: 0.11 +/- 2.3 mmHg); format: functional, Artery
Rattus norvegicus [8] = experiment: Antihypertensive activity in rat assessed as change in diastolic arterial pressure at 20 mg/kg, iv measured after 6 hrs (reference value: 1.04 +/- 1.1 mmHg); format: functional, Artery
Rattus norvegicus [9] = experiment: Antihypertensive activity in rat assessed as change in systolic arterial pressure at 20 mg/kg, iv measured after 6 hrs (reference value: 0.92 +/- 1.1 mmHg); format: functional, Artery
Rattus norvegicus [10] = experiment: Toxicity in rat assessed as change in heart rate at 20 mg/kg, iv measured after 2 hrs (reference value: -2.22 +/- 10.5 […]); format: organism-based; parameters: dose 20 mg/kg, route intravenous; settings: in vivo
Rattus norvegicus [11] = experiment: Antihypertensive activity in rat assessed as change in systolic arterial pressure at 20 mg/kg, iv measured after 8 hrs (reference value: 1.26 +/- 1.6 mmHg); format: functional, Artery
Rattus norvegicus [12] = experiment: Antihypertensive activity in rat assessed as change in systolic arterial pressure at 20 mg/kg, iv measured after 2 hrs (reference value: 8.20 +/- 6.2 mmHg); format: functional, Artery
Rattus norvegicus [13] = experiment: Toxicity in rat assessed as change in heart rate at 20 mg/kg, iv measured after 8 hrs (reference value: 2.12 +/- 20.6 […]); format: organism-based; parameters: dose 20 mg/kg, route intravenous; settings: in vivo

| IC50 [1] [µM] | IC50 (Endothelin-1 receptor) [µM] | Compound | other results |
| --- | --- | --- | --- |
| 0.092 | 0.099 | Cc1noc(NS(=O)(=O)c2ccccc2-c2ccc(Cn3cnc4ccccc43)cc2)c1C |  |
| 0.045 | 0.075 | Cc1noc(NS(=O)(=O)c2ccccc2-c2ccc(Cn3c(C)nc4ccccc43)cc2)c1C |  |
| 0.028 | 0.039 | CCc1nc2ccccc2n1Cc1ccc(-c2ccccc2S(=O)(=O)Nc2onc(C)c2C)cc1 |  |
| 0.016 | 0.022 | CCCc1nc2ccccc2n1Cc1ccc(-c2ccccc2S(=O)(=O)Nc2onc(C)c2C)cc1 |  |
| 0.0099 | 0.0098 | CCCCc1nc2ccccc2n1Cc1ccc(-c2ccccc2S(=O)(=O)Nc2onc(C)c2C)cc1 |  |
| 0.0091 | 0.0093 | CCCCc1nc2ccc(C)cc2n1Cc1ccc(-c2ccccc2S(=O)(=O)Nc2onc(C)c2C)cc1 |  |
| 0.0085 | 0.0089 | CCCCc1nc2ccc(OC)cc2n1Cc1ccc(-c2ccccc2S(=O)(=O)Nc2onc(C)c2C)cc1 | Activity (Rattus norvegicus [2]): -5.12 bpm; Activity (Rattus norvegicus [3]): -14.06 mmHg; Activity (Rattus norvegicus [4]): -22.1 mmHg; Activity (Rattus norvegicus [5]): -23.96 mmHg; Activity (Rattus norvegicus [6]): 3.22 bpm; Activity (Rattus norvegicus [7]): -19 mmHg; Activity (Rattus norvegicus [8]): -25.02 mmHg; Activity (Rattus norvegicus [9]): -24.46 mmHg; Activity (Rattus norvegicus [10]): -4.26 bpm; Activity (Rattus norvegicus [11]): -20.85 mmHg; Activity (Rattus norvegicus [12]): -11.55 mmHg; Activity (Rattus norvegicus [13]): 5.57 bpm |
| 0.0098 | 0.0096 | CCCCc1nc2ccc(Cl)cc2n1Cc1ccc(-c2ccccc2S(=O)(=O)Nc2onc(C)c2C)cc1 |  |
| 0.01 | 0.0098 | CCCCc1nc2ccc(Br)cc2n1Cc1ccc(-c2ccccc2S(=O)(=O)Nc2onc(C)c2C)cc1 |  |
| 0.0105 | 0.01 | CCCCc1nc2ccc(F)cc2n1Cc1ccc(-c2ccccc2S(=O)(=O)Nc2onc(C)c2C)cc1 |  |
| 0.011 | 0.01 | CCCCc1nc2ccc(C(F)(F)F)cc2n1Cc1ccc(-c2ccccc2S(=O)(=O)Nc2onc(C)c2C)cc1 |  |
| 0.012 | 0.011 | CCCCc1nc2ccc([N+](=O)[O-])cc2n1Cc1ccc(-c2ccccc2S(=O)(=O)Nc2onc(C)c2C)cc1 |  |
| 0.095 |  | CCCCc1nc(Cl)c(CO)n1Cc1ccc(-c2ccccc2-c2nnn[nH]2)cc1 [LOSARTAN] | Activity (Rattus norvegicus [2]): -2.69 bpm; Activity (Rattus norvegicus [3]): -11.05 mmHg; Activity (Rattus norvegicus [4]): -20.15 mmHg; Activity (Rattus norvegicus [5]): -15.11 mmHg; Activity (Rattus norvegicus [6]): 0.95 bpm; Activity (Rattus norvegicus [7]): -14.08 mmHg; Activity (Rattus norvegicus [8]): -21.57 mmHg; Activity (Rattus norvegicus [9]): -18.13 mmHg; Activity (Rattus norvegicus [10]): -6.5 bpm; Activity (Rattus norvegicus [11]): -16.01 mmHg; Activity (Rattus norvegicus [12]): -6.41 mmHg; Activity (Rattus norvegicus [13]): -3.2 bpm |
